In ChEMBL document CHEMBL5055637, “Novel C-3-(N-alkyl-aryl)-aminomethyl rifamycin SV derivatives exhibit activity against rifampicin-resistant Mycobacterium tuberculosis RpoBS522L strain and display a different binding mode at the RNAP β-subunit site compared to rifampicin” (2021) one finds MIC90 data, which are given here for eleven compounds.

Holding throughout (format): functional
What all share (conditions): time 5 day

Test [1] has as its system Mycobacterium tuberculosis. Nature of the test: Antitubercular activity against rifampicin resistant Mycobacterium tuberculosis HN878 harboring RpoBH455D mutant assessed as bacterial growth inhibition measured after 5 days by serial dilution method. The method, boiled down:
(§1)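 Strains grown in Middlebrook 7H9 with OADC supplement and 0.05% w/v Tween 80. Compounds tested as 10-point 2-fold serial dilutions. Growth read as OD590 after 5 days in 7H9-OADC-Tw. Levenberg-Marquardt curve fitting gave MIC90, the concentration inhibiting growth by 90% relative to controls. Run in triplicate.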

Test [2] relates to Mycobacterium tuberculosis. The test is described as follows: Antitubercular activity against rifampicin resistant Mycobacterium tuberculosis ATCC 35838 harboring RpoBS531L mutant assessed as bacterial growth inhibition measured after 5 days by serial dilution method. An outline of the steps: as §1
The test system of test [3] is Mycobacterium tuberculosis H37Rv. Nature of the test: Antitubercular activity against rifampicin resistant Mycobacterium tuberculosis H37Rv harboring RpoBS522L mutant assessed as bacterial growth inhibition measured after 5 days by serial dilution method. An outline of the steps:
as §1

≈ marks a conversion by molar mass, not a printed value.

Consider `CO[C@H]1/C=C/O[C@@]2(C)Oc3c(C)c(O)c4c(O)c(c(CNCc5ccco5)c(O)c4c3C2=O)NC(=O)/C(C)=C\C=C\[C@H](C)[C@H](O)[C@@H](C)[C@@H](O)[C@@H](C)[C@H](OC(C)=O)[C@@H]1C`, for which the MIC90 in test [1] is 16 µM (≈ 12.9 µg/mL); in test [2] it was greater than 20 µM; in test [3] it was greater than 20 µM.
With `CO[C@H]1/C=C/O[C@@]2(C)Oc3c(C)c(O)c4c(O)c(c(CNCc5ccccc5)c(O)c4c3C2=O)NC(=O)/C(C)=C\C=C\[C@H](C)[C@H](O)[C@@H](C)[C@@H](O)[C@@H](C)[C@H](OC(C)=O)[C@@H]1C`, the values for the MIC90 in test [1], in test [2] and in test [3] were 9.9 µM (≈ 8.09 µg/mL), greater than 20 µM and 12 µM (≈ 9.8 µg/mL), respectively.
Take `CO[C@H]1/C=C/O[C@@]2(C)Oc3c(C)c(O)c4c(O)c(c(CNCc5cccs5)c(O)c4c3C2=O)NC(=O)/C(C)=C\C=C\[C@H](C)[C@H](O)[C@@H](C)[C@@H](O)[C@@H](C)[C@H](OC(C)=O)[C@@H]1C`: the MIC90 in test [1] was 14 µM (≈ 11.5 µg/mL); in test [2] it was greater than 20 µM; in test [3], 8 µM (≈ 6.58 µg/mL).
For `CO[C@H]1/C=C/O[C@@]2(C)Oc3c(C)c(O)c4c(O)c(c(CN5CCN(CCO)CC5)c(O)c4c3C2=O)NC(=O)/C(C)=C\C=C\[C@H](C)[C@H](O)[C@@H](C)[C@@H](O)[C@@H](C)[C@H](OC(C)=O)[C@@H]1C`, the results for the MIC90 in test [1], in test [2] and in test [3] were greater than 20 µM, greater than 20 µM and 4.7 µM (≈ 3.95 µg/mL), respectively.
Take `CO[C@H]1/C=C/O[C@@]2(C)Oc3c(C)c(O)c4c(O)c(c(CNCc5ccncc5)c(O)c4c3C2=O)NC(=O)/C(C)=C\C=C\[C@H](C)[C@H](O)[C@@H](C)[C@@H](O)[C@@H](C)[C@H](OC(C)=O)[C@@H]1C`: the MIC90 in test [1] was greater than 20 µM; in test [2], greater than 20 µM; in test [3] it was 6.7 µM (≈ 5.48 µg/mL).
In the case of `CO[C@H]1/C=C/O[C@@]2(C)Oc3c(C)c(O)c4c(O)c(c(CNCc5ccc(S(C)(=O)=O)cc5)c(O)c4c3C2=O)NC(=O)/C(C)=C\C=C\[C@H](C)[C@H](O)[C@@H](C)[C@@H](O)[C@@H](C)[C@H](OC(C)=O)[C@@H]1C`, the MIC90 in test [1] was greater than 20 µM; in test [2] it was greater than 20 µM; in test [3] it was 3.2 µM (≈ 2.86 µg/mL).
In the case of `CO[C@H]1/C=C/O[C@@]2(C)Oc3c(C)c(O)c4c(O)c(c(CNCCc5ccc(O)cc5)c(O)c4c3C2=O)NC(=O)/C(C)=C\C=C\[C@H](C)[C@H](O)[C@@H](C)[C@@H](O)[C@@H](C)[C@H](OC(C)=O)[C@@H]1C`, the MIC90 in test [1] was greater than 20 µM; in test [2] it was greater than 20 µM; in test [3] it was 5.8 µM (≈ 4.91 µg/mL).
In the case of `COC(=O)c1ccc(CNCc2c3c(O)c4c(O)c(C)c5c(c4c2O)C(=O)[C@@](C)(O/C=C/[C@H](OC)[C@@H](C)[C@@H](OC(C)=O)[C@H](C)[C@H](O)[C@H](C)[C@@H](O)[C@@H](C)/C=C/C=C(/C)C(=O)N3)O5)cc1`, the MIC90 in test [1] is greater than 20 µM; in test [2], greater than 20 µM; in test [3] it was 7.7 µM (≈ 6.74 µg/mL).
As to `CO[C@H]1/C=C/O[C@@]2(C)Oc3c(C)c(O)c4c(O)c(c(/C=N/N5CCN(C)CC5)c(O)c4c3C2=O)NC(=O)/C(C)=C\C=C\[C@H](C)[C@H](O)[C@@H](C)[C@@H](O)[C@@H](C)[C@H](OC(C)=O)[C@@H]1C` [RIFAMPIN], the MIC90 in test [1], in test [2] and in test [3] was greater than 8 µM in each case.
Turning to `NNC(=O)c1ccncc1` [ISONIAZID], the MIC90 was 0.62 µM (≈ 0.085 µg/mL) in test [1], 0.55 µM (≈ 0.0754 µg/mL) in test [2] and 0.29 µM (≈ 0.0398 µg/mL) in test [3].
With `CO[C@H]1/C=C/O[C@@]2(C)Oc3c(C)c(O)c4c(O)c(c(CNCCc5c[nH]c6ccccc56)c(O)c4c3C2=O)NC(=O)/C(C)=C\C=C\[C@H](C)[C@H](O)[C@@H](C)[C@@H](O)[C@@H](C)[C@H](OC(C)=O)[C@@H]1C`, the figures for the MIC90 in test [1], in test [2] and in test [3] were greater than 20 µM, greater than 20 µM and 3.1 µM (≈ 2.7 µg/mL), respectively.
